The record followed here is ChEMBL document CHEMBL4308827 (J Med Chem, 2018).

Calls of active or inactive are those of the source. The rule behind the calls is not given here.

Usually EC50 stands for the concentration at which the effect is half-maximal. What is called Ki is the dissociation constant of the complex between target and ligand, obtained from inhibition or displacement. As usually defined, the pKi is −log10 of the Ki, conventionally taken in molar units. Lower therefore signals a large Ki.

Experiment [1] has as its target T1, Metabotropic glutamate receptor 2 (Homo sapiens, UniProt Q14416). The experiment is described as follows: Positive allosteric modulation of human mGlu2 receptor expressed in CHOK1 cell membranes assessed as increase in glutamate-induced [35S]GTPgammaS binding preincubated for 30 mins followed by [35S]GTPgammaS addition and measured after 90 mins by scintillation spectrometry method. Type of experiment: functional.
Target sequence in this assay (Q14416 whole entry): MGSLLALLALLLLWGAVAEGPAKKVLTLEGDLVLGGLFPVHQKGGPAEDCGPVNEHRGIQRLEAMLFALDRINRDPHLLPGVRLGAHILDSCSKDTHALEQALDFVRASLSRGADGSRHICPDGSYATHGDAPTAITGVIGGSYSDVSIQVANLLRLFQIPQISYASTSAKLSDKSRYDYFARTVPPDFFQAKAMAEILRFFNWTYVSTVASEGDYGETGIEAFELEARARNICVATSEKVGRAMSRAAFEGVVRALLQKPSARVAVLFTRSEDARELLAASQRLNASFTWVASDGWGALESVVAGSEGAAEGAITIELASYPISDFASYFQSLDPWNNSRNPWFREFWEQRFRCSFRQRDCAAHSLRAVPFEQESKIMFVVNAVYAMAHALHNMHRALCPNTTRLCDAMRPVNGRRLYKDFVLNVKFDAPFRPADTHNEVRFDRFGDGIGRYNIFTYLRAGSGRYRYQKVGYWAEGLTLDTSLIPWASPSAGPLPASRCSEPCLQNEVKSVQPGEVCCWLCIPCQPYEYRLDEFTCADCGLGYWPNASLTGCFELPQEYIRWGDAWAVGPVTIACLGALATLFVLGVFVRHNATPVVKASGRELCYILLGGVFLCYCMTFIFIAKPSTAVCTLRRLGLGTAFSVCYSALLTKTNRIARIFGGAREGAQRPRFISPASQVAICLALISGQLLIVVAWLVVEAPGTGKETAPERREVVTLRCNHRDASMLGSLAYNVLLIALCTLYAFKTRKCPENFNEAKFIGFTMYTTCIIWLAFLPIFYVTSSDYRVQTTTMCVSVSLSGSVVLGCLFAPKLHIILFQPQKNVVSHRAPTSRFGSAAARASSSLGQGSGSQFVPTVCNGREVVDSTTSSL

Experiment [2] concerns the target T1, Metabotropic glutamate receptor 2. Kind of experiment: Displacement of [3H]JNJ-46281222 from human mGlu2 receptor expressed in CHOK1 cell membranes after 1 hr by microbeta scintillation counting method. (Loss of bound radioactivity is the signal in a displacement assay; it reports binding, not function.)
Target sequence in this assay (Q14416 whole entry): as above
The target is the same in experiment [3]. Kind of experiment: Displacement of [3H]JNJ-46281222 from human mGlu2 receptor expressed in CHOK1 cell membranes preincubated for 3 hrs followed by [3H]JNJ-46281222 addition and measured after 1 hr by microbeta scintillation counting method.
Target sequence in this assay (Q14416 whole entry): as above
The target is the same in experiment [4]. The experiment is described as follows: Displacement of [3H]JNJ-46281222 from human mGlu2 receptor expressed in CHOK1 cell membranes assessed as association rate constant after 1 hr in presence of glutamate by microbeta scintillation counting method.
Target sequence in this assay (Q14416 19-872 limits assumed): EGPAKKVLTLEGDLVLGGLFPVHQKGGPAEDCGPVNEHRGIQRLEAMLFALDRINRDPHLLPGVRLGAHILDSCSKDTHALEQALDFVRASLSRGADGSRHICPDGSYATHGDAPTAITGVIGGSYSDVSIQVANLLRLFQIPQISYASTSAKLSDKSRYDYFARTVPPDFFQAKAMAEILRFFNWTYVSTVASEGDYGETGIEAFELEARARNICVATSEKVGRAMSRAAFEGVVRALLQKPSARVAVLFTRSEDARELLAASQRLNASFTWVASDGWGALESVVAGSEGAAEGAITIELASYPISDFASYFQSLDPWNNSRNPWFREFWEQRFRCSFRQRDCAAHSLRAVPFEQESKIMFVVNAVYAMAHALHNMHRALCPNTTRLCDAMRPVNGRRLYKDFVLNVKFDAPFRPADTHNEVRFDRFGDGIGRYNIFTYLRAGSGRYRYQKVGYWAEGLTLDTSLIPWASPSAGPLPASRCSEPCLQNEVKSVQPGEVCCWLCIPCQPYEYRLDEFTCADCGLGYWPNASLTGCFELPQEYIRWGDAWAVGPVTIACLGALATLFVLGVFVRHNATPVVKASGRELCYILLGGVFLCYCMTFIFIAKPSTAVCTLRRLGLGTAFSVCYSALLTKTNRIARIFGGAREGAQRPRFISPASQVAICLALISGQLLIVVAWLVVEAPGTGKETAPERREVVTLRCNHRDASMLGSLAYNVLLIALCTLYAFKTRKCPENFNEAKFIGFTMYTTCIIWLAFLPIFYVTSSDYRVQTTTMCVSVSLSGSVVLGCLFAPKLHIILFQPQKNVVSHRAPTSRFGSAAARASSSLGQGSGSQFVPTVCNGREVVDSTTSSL
Experiment [5] has the same target. The experiment is described as follows: Displacement of [3H]JNJ-46281222 from human mGlu2 receptor expressed in CHOK1 cell membranes assessed as dissociation rate constant after 1 hr in presence of glutamate by microbeta scintillation counting method.
Target sequence in this assay (Q14416 19-872 limits assumed): as above
Experiment [6] has the same target. The experiment is described as follows: Displacement of [3H]JNJ-46281222 from human mGlu2 receptor expressed in CHOK1 cell membranes assessed as residence time after 1 hr in presence of glutamate by microbeta scintillation counting method.
Target sequence in this assay (Q14416 19-872 limits assumed): as above
Experiment [7] has the same target. Kind of experiment: Irreversible displacement of [3H]JNJ-46281222 from human mGlu2 receptor expressed in CHOK1 cell membranes at 10 times IC50 preincubated for 1 hr in presence of glutamate followed by compound washout and [3H]JNJ-46281222 addition measured after 1 hr by microbeta scintillation counting method.
Target sequence in this assay (Q14416 19-872 limits assumed): as above
Experiment [8] has the same target. The experiment is described as follows: Ratio of Ki for human mGlu2 receptor expressed in CHOK1 cell membranes without preincubation to Ki for human mGlu2 receptor expressed in CHOK1 cell membranes preincubated for 3 hrs. Type of experiment: cell-based. The method in brief: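 CHO-K1 membranes stably expressing hmGlu2 (butyrate-induced, 15 µg) were pre-coupled to WGA SPA beads. […] Nonspecific binding was defined with 10 µM JNJ-40068782. Mean of ≥3 experiments in duplicate.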
Target sequence in this assay (Q14416 19-872 limits assumed): as above

Experiment [9] has the same target. The experiment is described as follows: Displacement of [3H]JNJ-46281222 from human mGlu2 receptor expressed in CHOK1 cell membranes at IC50 after 1 hr in presence of glutamate by microbeta scintillation counting method.
Target sequence in this assay (Q14416 19-872 limits assumed): as above
For experiment [10] the target is unchanged. The experiment is described as follows: Positive allosteric modulation of human mGlu2 receptor expressed in CHOK1 cell membranes assessed as increase in glutamate-induced [35S]GTPgammaS binding preincubated for 3 hrs followed by [35S]GTPgammaS addition and measured after 1 hr by scintillation spectrometry method. It is filed as functional.
Target sequence in this assay (Q14416 whole entry): as the sequence (Q14416 whole entry) above
Experiment [11] has the same target. The experiment is described as follows: Positive allosteric modulation of human mGlu2 receptor expressed in CHOK1 cell membranes assessed as increase in glutamate-induced [35S]GTPgammaS binding measured after 1 hr by scintillation spectrometry method. Type of experiment: functional. Background: Binding of GTPγS marks nucleotide exchange on a G protein.
Target sequence in this assay (Q14416 whole entry): as above
For experiment [12] the target is unchanged. The experiment is described as follows: Ratio of EC50 for positive allosteric modulation of human mGlu2 receptor expressed in CHOK1 cell membranes assessed as increase in glutamate-induced [35S]GTPgammaS binding co-incubated with [35S]GTPgammaS to EC50 for positive allosteric modulation of human mGlu2 receptor expressed in CHOK1 cell …. Type of experiment: functional.

Experiment [13] shares this target. Kind of experiment: Irreversible positive allosteric modulation of human mGlu2 receptor expressed in CHOK1 cell membranes assessed as increase in glutamate-induced [35S]GTPgammaS binding at 10 times IC50 preincubated for 30 mins followed by compound washout and subsequent [35S]GTPgammaS addition and measured after 30 mins by scintillation spectrometry method. It is filed as functional.

Experiment [14] shares this target. The experiment is described as follows: Positive allosteric modulation of human mGlu2 receptor expressed in CHOK1 cell membranes assessed as increase in glutamate-induced [35S]GTPgammaS binding at 10 times IC50 test compound added before washing steps preincubated for 30 mins followed by [35S]GTPgammaS addition and measured after 30 mins by scintillation spectrometry method. It is filed as functional.

The target is the same in experiment [15]. The experiment is described as follows: Displacement of [3H]JNJ-46281222 from human mGlu2 receptor transiently expressed in CHOK1 cell membranes after 1 hr by liquid scintillation counting method.
Target sequence in this assay (Q14416 whole entry): as above
Experiment [16] in a line: Displacement of [3H]JNJ-46281222 from human mGlu2 T7917.29x30A mutant receptor transiently expressed in CHOK1 cell membranes after 1 hr by liquid scintillation counting method.
Experiment [17] is filed under the species Homo sapiens. Kind of experiment: Displacement of [3H]JNJ-46281222 from human mGlu2 R6353.32x32A mutant receptor transiently expressed in CHOK1 cell membranes at 10 times IC50 after 1 hr by liquid scintillation counting method.
Experiment [18] deals with Metabotropic glutamate receptor 2 (Homo sapiens), Q14416 [R720A]. The experiment is described as follows: Displacement of [3H]JNJ-46281222 from human mGlu2 R720A mutant receptor transiently expressed in CHOK1 cell membranes at 10 times IC50 after 1 hr by liquid scintillation counting method.
The test system of experiment [19] is Metabotropic glutamate receptor 2 (Homo sapiens), Q14416 [Y787A]. The experiment is described as follows: Displacement of [3H]JNJ-46281222 from human mGlu2 Y787A mutant receptor transiently expressed in CHOK1 cell membranes at 10 times IC50 after 1 hr by liquid scintillation counting method.
For experiment [20], the species on record is Homo sapiens. The experiment is described as follows: Displacement of [3H]JNJ-46281222 from human mGlu2 C7957.33x34A mutant receptor transiently expressed in CHOK1 cell membranes at 10 times IC50 after 1 hr by liquid scintillation counting method.
The species entered for experiment [21] is Homo sapiens. The experiment is described as follows: Displacement of [3H]JNJ-46281222 from human mGlu2 T7917.29x30A mutant receptor transiently expressed in CHOK1 cell membranes preincubated for 3 hrs followed by [3H]JNJ-46281222 addition and measured after 1 hr by liquid scintillation counting method.
The target in experiment [22] is Metabotropic glutamate receptor 1 (Homo sapiens) (UniProt Q13255). Kind of experiment: Agonist activity at human mGlu1 receptor expressed in HEK293 cells by calcium assay. It is filed as functional, cell-based.
Experiment [23] has the same target. Kind of experiment: Antagonist activity at human mGlu1 receptor expressed in HEK293 cells by calcium assay. It is filed as functional, cell-based.
The target is the same in experiment [24]. Kind of experiment: Positive allosteric modulation of human mGlu1 receptor expressed in HEK293 cells by calcium assay. Type of experiment: functional, cell-based.
Experiment [25] deals with Metabotropic glutamate receptor 3 (Homo sapiens) (UniProt Q14832). The experiment is described as follows: Agonist activity at human mGlu3 receptor expressed in HEK293 cells by calcium assay. Type of experiment: functional, cell-based.
For experiment [26] the target is unchanged. The experiment is described as follows: Antagonist activity at human mGlu3 receptor expressed in HEK293 cells by calcium assay. Type of experiment: functional, cell-based.
The target is the same in experiment [27]. Kind of experiment: Positive allosteric modulation of human mGlu3 receptor expressed in HEK293 cells by calcium assay. It is filed as functional, cell-based.
Experiment [28] has as its target Metabotropic glutamate receptor 5 (Homo sapiens) (UniProt P41594). Kind of experiment: Agonist activity at human mGlu5 receptor expressed in HEK293 cells by calcium assay. Type of experiment: functional, cell-based.
Experiment [29] shares this target. Kind of experiment: Antagonist activity at human mGlu5 receptor expressed in HEK293 cells by calcium assay. Type of experiment: functional, cell-based.
The target is the same in experiment [30]. Kind of experiment: Positive allosteric modulation of human mGlu5 receptor expressed in HEK293 cells by calcium assay. Type of experiment: functional, cell-based.
The target in experiment [31] is Metabotropic glutamate receptor 8 (Homo sapiens) (UniProt O00222). Kind of experiment: Agonist activity at human mGlu8 receptor expressed in HEK293 cells by calcium assay. It is filed as functional, cell-based.
The target is the same in experiment [32]. The experiment is described as follows: Antagonist activity at human mGlu8 receptor expressed in HEK293 cells by calcium assay. It is filed as functional, cell-based.

Metabotropic glutamate receptor 3 (Homo sapiens), sequence (Q14832 23-879 limits assumed): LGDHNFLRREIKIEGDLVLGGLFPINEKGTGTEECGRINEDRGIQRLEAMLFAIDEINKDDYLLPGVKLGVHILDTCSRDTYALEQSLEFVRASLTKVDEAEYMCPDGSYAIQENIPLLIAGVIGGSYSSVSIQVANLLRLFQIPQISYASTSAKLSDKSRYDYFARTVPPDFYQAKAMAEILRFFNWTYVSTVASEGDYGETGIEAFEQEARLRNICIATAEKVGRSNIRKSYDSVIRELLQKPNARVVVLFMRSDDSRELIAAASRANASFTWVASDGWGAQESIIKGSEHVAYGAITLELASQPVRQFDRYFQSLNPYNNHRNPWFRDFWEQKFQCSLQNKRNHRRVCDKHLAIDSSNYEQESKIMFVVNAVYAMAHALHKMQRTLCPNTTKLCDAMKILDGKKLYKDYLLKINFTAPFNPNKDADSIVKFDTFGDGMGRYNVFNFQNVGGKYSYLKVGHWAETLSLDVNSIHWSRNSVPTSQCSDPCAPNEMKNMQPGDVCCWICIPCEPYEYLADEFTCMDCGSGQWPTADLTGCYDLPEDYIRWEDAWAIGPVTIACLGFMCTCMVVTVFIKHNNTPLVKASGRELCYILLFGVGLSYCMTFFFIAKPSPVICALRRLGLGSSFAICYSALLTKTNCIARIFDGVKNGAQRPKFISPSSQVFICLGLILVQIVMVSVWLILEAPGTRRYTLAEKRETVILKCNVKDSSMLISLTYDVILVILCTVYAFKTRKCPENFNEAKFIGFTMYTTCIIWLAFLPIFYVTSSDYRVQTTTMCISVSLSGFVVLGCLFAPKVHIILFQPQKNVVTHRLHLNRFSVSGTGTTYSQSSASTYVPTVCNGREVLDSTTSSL
Metabotropic glutamate receptor 5 (Homo sapiens), sequence (P41594 21-1212 limits assumed): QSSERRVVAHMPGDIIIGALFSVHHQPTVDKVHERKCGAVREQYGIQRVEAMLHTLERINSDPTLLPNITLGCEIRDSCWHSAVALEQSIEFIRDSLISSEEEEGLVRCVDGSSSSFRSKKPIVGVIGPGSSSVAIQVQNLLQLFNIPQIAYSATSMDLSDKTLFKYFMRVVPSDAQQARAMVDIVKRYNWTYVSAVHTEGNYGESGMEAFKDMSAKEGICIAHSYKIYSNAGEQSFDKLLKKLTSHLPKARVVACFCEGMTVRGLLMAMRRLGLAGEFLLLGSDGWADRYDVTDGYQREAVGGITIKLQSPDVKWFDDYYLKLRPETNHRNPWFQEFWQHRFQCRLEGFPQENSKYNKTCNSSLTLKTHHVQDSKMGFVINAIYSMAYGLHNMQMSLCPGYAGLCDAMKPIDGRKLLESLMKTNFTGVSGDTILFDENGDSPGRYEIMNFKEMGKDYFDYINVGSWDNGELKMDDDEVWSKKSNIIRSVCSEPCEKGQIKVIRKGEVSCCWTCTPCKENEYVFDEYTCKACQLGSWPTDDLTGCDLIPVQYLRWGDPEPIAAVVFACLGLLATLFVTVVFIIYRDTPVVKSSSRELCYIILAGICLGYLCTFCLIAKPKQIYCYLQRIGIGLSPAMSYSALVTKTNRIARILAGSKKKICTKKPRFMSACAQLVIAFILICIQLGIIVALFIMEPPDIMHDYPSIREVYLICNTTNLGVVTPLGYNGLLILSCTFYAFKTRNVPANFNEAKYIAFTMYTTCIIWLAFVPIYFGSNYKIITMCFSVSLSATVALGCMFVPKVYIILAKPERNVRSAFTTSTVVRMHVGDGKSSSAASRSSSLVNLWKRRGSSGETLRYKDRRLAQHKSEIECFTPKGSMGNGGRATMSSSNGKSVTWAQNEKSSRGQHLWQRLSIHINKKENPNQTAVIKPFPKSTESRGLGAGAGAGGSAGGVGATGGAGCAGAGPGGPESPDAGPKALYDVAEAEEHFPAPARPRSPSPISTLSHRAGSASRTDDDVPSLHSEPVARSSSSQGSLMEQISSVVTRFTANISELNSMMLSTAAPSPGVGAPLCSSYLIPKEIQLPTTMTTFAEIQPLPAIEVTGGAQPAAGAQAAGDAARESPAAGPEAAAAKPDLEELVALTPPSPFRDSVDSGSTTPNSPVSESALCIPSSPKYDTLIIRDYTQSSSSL
Metabotropic glutamate receptor 8 (Homo sapiens), sequence (O00222 whole entry): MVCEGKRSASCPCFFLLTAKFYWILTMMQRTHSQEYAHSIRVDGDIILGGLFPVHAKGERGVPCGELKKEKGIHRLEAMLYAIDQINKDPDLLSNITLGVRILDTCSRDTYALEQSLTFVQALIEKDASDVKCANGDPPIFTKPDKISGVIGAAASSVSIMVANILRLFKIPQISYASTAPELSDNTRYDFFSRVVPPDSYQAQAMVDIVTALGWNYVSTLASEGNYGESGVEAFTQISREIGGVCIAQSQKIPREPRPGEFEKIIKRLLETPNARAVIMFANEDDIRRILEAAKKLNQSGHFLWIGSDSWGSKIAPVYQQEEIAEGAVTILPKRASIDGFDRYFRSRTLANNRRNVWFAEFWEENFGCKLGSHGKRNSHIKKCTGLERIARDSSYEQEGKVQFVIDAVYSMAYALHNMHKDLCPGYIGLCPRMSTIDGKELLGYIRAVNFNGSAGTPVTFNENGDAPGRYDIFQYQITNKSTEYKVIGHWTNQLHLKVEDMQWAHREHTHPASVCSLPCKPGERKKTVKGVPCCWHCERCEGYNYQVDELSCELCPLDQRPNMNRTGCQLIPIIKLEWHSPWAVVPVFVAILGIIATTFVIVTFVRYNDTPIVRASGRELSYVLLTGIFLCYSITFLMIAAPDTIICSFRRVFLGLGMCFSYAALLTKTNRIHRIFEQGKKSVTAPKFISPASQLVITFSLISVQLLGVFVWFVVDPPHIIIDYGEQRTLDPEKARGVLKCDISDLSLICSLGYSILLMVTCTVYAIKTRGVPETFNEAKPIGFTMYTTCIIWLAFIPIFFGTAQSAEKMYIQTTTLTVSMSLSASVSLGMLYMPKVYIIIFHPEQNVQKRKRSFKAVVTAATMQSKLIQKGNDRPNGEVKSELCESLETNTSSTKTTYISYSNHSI

For `O=C(NCc1ccc(-c2ccn3c(CC4CC4)nnc3c2C(F)(F)F)cc1)c1ccc(S(=O)(=O)F)cc1`, in experiment [1], the EC50 was 15.1 nM. For the same compound, the Ki in [2] is 5.75 nM; in [3] it was 4.17 nM. Besides, the K in experiment [4] was determined as 2.2 ×10⁵ /M/s; in experiment [5], 0.00057 s⁻¹. For the same compound, the TIME in experiment [6] amounted to 0.483 h. For the same compound, in [7], the inhibition entry was “inactive”.

For `O=C(Nc1ccc(-c2ccn3c(CC4CC4)nnc3c2C(F)(F)F)cc1)c1ccc(S(=O)(=O)F)cc1`, the EC50 was 158 nM in experiment [1], 178 nM in experiment [10] and 1260 nM in [11]. Moreover, the Ki is 61.7 nM in experiment [2], 6.17 nM in experiment [3] and 174 nM in [15]. Besides, the Ratio Ki in experiment [8] stood at 10. Also, the K in experiment [4] is 3.2 ×10³ /M/s. The inhibition entry (in experiment [9]; in the experiment filed under Homo sapiens [21]) was “inactive” throughout. Moreover, the inhibition entry (in experiment [7]; in the experiment filed under Homo sapiens [17]; in experiment [18]; in [19]; in the experiment listed under Homo sapiens [20]) was “Active” throughout. For the same compound, the Ratio EC50 in experiment [12] turned out to be 7. Besides, the outcome in [13] and in experiment [14] was Active. This compound also yielded a pKi in experiment [16] of 6.45.

`O=C(Nc1cccc(-c2ccn3c(CC4CC4)nnc3c2C(F)(F)F)c1)c1ccc(S(=O)(=O)F)cc1`: the EC50 in experiment [1] is 158 nM. Moreover, the results for the inhibition constant Ki in experiment [2] and in experiment [3] were 112 nM and 166 nM, respectively. In addition, the result in experiment [22], in experiment [24], in experiment [25], in experiment [27], in [28] and in experiment [30] was inactive. Further, the result in experiment [31] was inactive. Also, the inhibition entry in experiment [23], in experiment [26], in experiment [29], in [32] and in [7] was “inactive” throughout. Further, the K in experiment [4] worked out at 2.1 ×10⁴ /M/s; in experiment [5], 0.00091 s⁻¹. In [6], the TIME is 0.3 h.

Regarding `FC(F)(F)c1c(CN2CCC(c3ccccc3)CC2)ccn2c(CC3CC3)nnc12`, the inhibition result in the experiment filed under Homo sapiens [17] and in the experiment listed under Homo sapiens [20] was “inactive” throughout.
